Calls of active or inactive are those of the source. The rule behind the calls is not given here.
How the values were obtained:
[1] = Selectivity index, ratio of IC50 for human MCF7 cells to IC50 for human HT-29 cells assessed as reduction in cell viability after 72 hrs by alamar blue assay; assay type: functional
HT-29 [2] = assay: Antiproliferative activity against human HT-29 cells assessed as reduction in cell viability after 72 hrs by alamar blue assay; assay type: functional, cell-based; conditions: HT-29, 72 h
Procedure, shortened: (§1)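 Cells seeded at 5 x 10^3/well (MCF-7) or 1 x 10^4/well (HT-29, HEK-293T) and treated after 24 h with serial dilutions (0.001-100 µM) in 1% v/v ethanol vehicle. Alamar Blue 10% v/v added at 72 h, then 3-5 h at 37 °C in the dark; fluorescence ex 530/em 590 nm. Viability relative to vehicle; IC50 from dose-response curves; mean of three experiments in triplicate.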

MCF7 = assay: Antiproliferative activity against human MCF7 cells assessed as reduction in cell viability after 72 hrs by alamar blue assay; assay type: functional, cell-based; conditions: MCF7, 72 h; procedure, shortened: as §1
Bos taurus = species on record: Bos taurus; assay: Inhibition of bovine brain tubulin polymerization at 10 uM measured at 30 sec interval for 30 mins in presence of GTP by turbidimetry-based spectrophotometric method
[3] = Half life of the compound in phosphate buffer at pH 9 by HPLC analysis; assay type: physicochemical
Procedure, shortened: (§2)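 Compound stock was 1 mg/mL in mobile phase; 30 µL was diluted into 1 mL phosphate buffer (pH 4, 7.4 or 9) and held at 37 °C. Samples were taken at 0, 5, 30 and 60 min, then hourly to 24 h. Analysis was reverse-phase C18 HPLC with acetonitrile/water mobile phase at 1 mL/min and detection at 254 nm.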

[4] = Half life of the compound in phosphate buffer at pH 7.4 by HPLC analysis; assay type: physicochemical; procedure, shortened: as §2
[5] = Half life of the compound in phosphate buffer at pH 4 by HPLC analysis; assay type: physicochemical; procedure, shortened: as §2
HT-29 [6] = assay: Antiangiogenic activity in human HT29 cells assessed as reduction in IL-1alpha secretion at 5 uM after 24 hrs by ELISA; assay type: functional, cell-based
Procedure, shortened: (§3)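 HT-29 cells at 5 x 10^4 per well, cultured 24 h and then exposed to 5 µM compound. Conditioned medium collected on ice and stored at -80 °C. Cytokines and angiogenic, vascular-injury and chemokine factors measured by multiplex panels with overnight supernatant incubation (Angiogenesis Panel 1 and Vascular Injury Panel 2 same day). Medium undiluted except 1:4 for Vascular Injury Panel 2. Secretion normalised to lysate protein by BCA.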

HT-29 [7] = assay: Antiangiogenic activity in human HT29 cells assessed as reduction in IL-1beta secretion at 5 uM after 24 hrs by ELISA; assay type: functional, cell-based; procedure, shortened: as §3
HT-29 [8] = assay: Antiangiogenic activity in human HT29 cells assessed as reduction in VEGF secretion at 5 uM after 24 hrs by ELISA; assay type: functional, cell-based; procedure, shortened: as §3
HT-29 [9] = assay: Antiangiogenic activity in human HT-29 cells assessed as increase in IL-1RA secretion at 5 uM after 24 hrs by ELISA; assay type: functional, cell-based; procedure, shortened: as §3

Row | SMILES | Ratio IC50 [1] | IC50 (HT-29 [2]) | IC50 (MCF7) | further results
1 | COc1ccc([C@H]2CC(=O)N2c2cc(OC)c(OC)c(OC)c2)cc1I | 3.16 | 260 nM | 821 nM | –
2 | COc1ccc([C@H]2[C@H](Cl)C(=O)N2c2cc(OC)c(OC)c(OC)c2)cc1I | 2.22 | 190 nM | 421 nM | –
3 | COc1ccc([C@H]2CC(=O)N2c2cc(OC)c(OC)c(OC)c2)cc1Cl | 0.91 | 154 nM | 140 nM | –
4 | COc1ccc([C@H]2[C@H](O)C(=O)N2c2cc(OC)c(OC)c(OC)c2)cc1I | 4.77 | 21 nM | 100 nM | –
5 | COc1ccc([C@H]2[C@H](Oc3ccccc3)C(=O)N2c2cc(OC)c(OC)c(OC)c2)cc1F (relative stereo) | 0.47 | 155 nM | 73 nM | –
6 | COc1ccc([C@@H]2N(c3cc(OC)c(OC)c(OC)c3)C(=O)C2(Cl)Cl)cc1C | 2.34 | 319 nM | 747 nM | –
7 | COc1ccc([C@H]2[C@H](c3ccccc3)C(=O)N2c2cc(OC)c(OC)c(OC)c2)cc1C | 3.02 | 153 nM | 462 nM | –
8 | C=C(C)[C@@H]1C(=O)N(c2cc(OC)c(OC)c(OC)c2)[C@H]1c1ccc(OC)c(Cl)c1 | 0.56 | 480 nM | 270 nM | –
9 | COc1ccc([C@@H]2N(c3cc(OC)c(OC)c(OC)c3)C(=O)C2(Cl)Cl)cc1Cl | 0.91 | 154 nM | 140 nM | –
10 | COc1ccc([C@H]2CC(=O)N2c2cc(OC)c(OC)c(OC)c2)cc1Br | 0.94 | 64 nM | 60 nM | –
11 | C=C[C@@H]1C(=O)N(c2cc(OC)c(OC)c(OC)c2)[C@H]1c1ccc(OC)c(C)c1 | 1.67 | 197 nM | 328 nM | –
12 | COc1ccc([C@H]2[C@H](Cl)C(=O)N2c2cc(OC)c(OC)c(OC)c2)cc1F | – | 15 nM | 40 nM | –
13 | C=C(C)[C@@H]1C(=O)N(c2cc(OC)c(OC)c(OC)c2)[C@H]1c1ccc(OC)c(F)c1 | 0.48 | 678 nM | 323 nM | –
14 | COc1ccc([C@H]2[C@H](Cl)C(=O)N2c2cc(OC)c(OC)c(OC)c2)cc1C | 1.95 | 222 nM | 433 nM | –
15 | COc1ccc([C@H]2[C@H](O)C(=O)N2c2cc(OC)c(OC)c(OC)c2)cc1Br | 4.89 | 9 nM | 44 nM | inhibition (Bos taurus): Active
16 | COc1ccc([C@@H]2N(c3cc(OC)c(OC)c(OC)c3)C(=O)C2(Cl)Cl)cc1I | 3.53 | 251 nM | 885 nM | –
17 | COc1ccc([C@H]2[C@H](Cl)C(=O)N2c2cc(OC)c(OC)c(OC)c2)cc1Cl | 0.63 | 144 nM | 91 nM | –
18 | COc1ccc([C@H]2CC(=O)N2c2cc(OC)c(OC)c(OC)c2)cc1C | 1.68 | 189 nM | 317 nM | –
19 | COc1ccc([C@H]2[C@H](Oc3ccccc3)C(=O)N2c2cc(OC)c(OC)c(OC)c2)cc1Br | 1.42 | 577 nM | 818 nM | –
20 | COc1ccc([C@H]2[C@H](c3ccccc3)C(=O)N2c2cc(OC)c(OC)c(OC)c2)cc1 | 0.68 | 22 nM | 15 nM | –

Row | SMILES | Ratio IC50 [1] | IC50 (HT-29 [2]) | IC50 (MCF7) | further results
21 | COc1ccc([C@@H]2N(c3cc(OC)c(OC)c(OC)c3)C(=O)C2(Cl)Cl)cc1Br | 0.73 | 1540 nM | 1120 nM | –
22 | COc1ccc([C@H]2[C@H](O)C(=O)N2c2cc(OC)c(OC)c(OC)c2)cc1Cl | 0.67 | 18 nM | 12 nM | inhibition (Bos taurus): Active
23 | C=C[C@@H]1C(=O)N(c2cc(OC)c(OC)c(OC)c2)[C@H]1c1ccc(OC)c(F)c1 | – | 37 nM | 38 nM | –
24 | COc1ccc([C@H]2[C@H](N)C(=O)N2c2cc(OC)c(OC)c(OC)c2)cc1Cl | 0.84 | 167 nM | 141 nM | half-life [3]: > 1440 min; half-life [4]: > 1440 min; half-life [5]: > 1440 min
25 | C=C[C@@H]1C(=O)N(c2cc(OC)c(OC)c(OC)c2)[C@H]1c1ccc(OC)c(Cl)c1 | 0.41 | 293 nM | 120 nM | –
26 | C=C[C@@H]1C(=O)N(c2cc(OC)c(OC)c(OC)c2)[C@H]1c1ccc(OC)c(Br)c1 | 0.97 | 91 nM | 88 nM | –
27 | COc1ccc([C@H]2[C@H](Oc3ccccc3)C(=O)N2c2cc(OC)c(OC)c(OC)c2)cc1C | 7.14 | 313 nM | 2240 nM | –
28 | COc1ccc([C@@H]2N(c3cc(OC)c(OC)c(OC)c3)C(=O)C2(Cl)Cl)cc1F | 1.48 | 117 nM | 173 nM | –
29 | C=C(C)[C@@H]1C(=O)N(c2cc(OC)c(OC)c(OC)c2)[C@H]1c1ccc(OC)c(I)c1 | 1.29 | 1050 nM | 1350 nM | –
30 | COc1ccc([C@H]2[C@H](Cl)C(=O)N2c2cc(OC)c(OC)c(OC)c2)cc1Br | 3.12 | 194 nM | 603 nM | –
31 | COc1ccc([C@H]2[C@H](Oc3ccccc3)C(=O)N2c2cc(OC)c(OC)c(OC)c2)cc1I | 0.9 | 232 nM | 208 nM | –
32 | C=C[C@@H]1C(=O)N(c2cc(OC)c(OC)c(OC)c2)[C@H]1c1ccc(OC)c(I)c1 | 0.7 | 306 nM | 215 nM | –
33 | C=C(C)[C@@H]1C(=O)N(c2cc(OC)c(OC)c(OC)c2)[C@H]1c1ccc(OC)c(Br)c1 | 0.83 | 333 nM | 284 nM | –
34 | COc1ccc([C@H]2CC(=O)N2c2cc(OC)c(OC)c(OC)c2)cc1F | 1.47 | 15 nM | 22 nM | Activity (HT-29 [6]): inactive; Activity (HT-29 [7]): inactive; Activity (HT-29 [8]): inactive; Activity (HT-29 [9]): Active
35 | COc1ccc([C@H]2[C@H](c3ccccc3)C(=O)N2c2cc(OC)c(OC)c(OC)c2)cc1Br | 2 | 325 nM | 651 nM | –
36 | COc1ccc([C@H]2[C@H](c3ccccc3)C(=O)N2c2cc(OC)c(OC)c(OC)c2)cc1Cl | 9.58 | 24 nM | 230 nM | –
37 | C=C(C)[C@@H]1C(=O)N(c2cc(OC)c(OC)c(OC)c2)[C@H]1c1ccc(OC)c(C)c1 | 2.16 | 358 nM | 773 nM | –
38 | COc1ccc([C@H]2[C@H](c3ccccc3)C(=O)N2c2cc(OC)c(OC)c(OC)c2)cc1O | 0.01 | 430 nM | 4 nM | Activity (HT-29 [6]): inactive; Activity (HT-29 [7]): inactive; Activity (HT-29 [8]): inactive; Activity (HT-29 [9]): Active
39 | COc1ccc([C@H]2[C@H](N)C(=O)N2c2cc(OC)c(OC)c(OC)c2)cc1F | 2.03 | 238 nM | 483 nM | –
